In ChEMBL document CHEMBL1132389, “Novel farnesol and geranylgeraniol analogues: A potential new class of anticancer agents directed against protein prenylation” (J Med Chem, 1999):

Assays:
NIH3T3 [1] = assay: Inhibition of anchorage independent growth of H-Ras(61L)CVLL-transformed NIH3T3 fibroblasts in soft agar; format: functional, cell-based; conditions: Mus musculus
How it was run: (§1)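 NIH3T3 fibroblasts transfected with H-Ras(61L) (H-Ras-F) or H-Ras(61L)CVLL (H-Ras-GG), kept in DMEM with 10% calf serum and 1% antibiotic/antimycotic at 37 °C, 10% CO2. Two-layer soft agar (0.6% bottom, 0.3% top). Cells seeded in the top layer with compound in ethanol over a concentration range, added only at seeding. Grown 2 weeks at 37 °C. Colonies stained with p-iodonitrotetrazolium violet 24 h before image-analysis count. IC50 reported.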

NIH3T3 [2] = assay: Inhibition of anchorage independent growth of H-Ras(61L)-transformed NIH3T3 fibroblasts in soft agar; format: functional, cell-based; conditions: Mus musculus; how it was run: as §1
[3] = molecular target: Protein farnesyl/geranylgeranyl transferase (Homo sapiens) (UniProt P49354+P49356+P53609); assay: Relative IC50 for farnesyl and geranylgeranyl transferase; format: protein-complex assay
[4] = molecular target: T1, Protein farnesyltransferase (Homo sapiens, UniProt P49354+P49356); assay: Inhibition of recombinant farnesyltransferase (mFTase) in scintillation proximity assay; format: protein-complex assay
How it was run: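 Recombinant mammalian FTase in scintillation proximity assay with streptavidin beads. Substrates: tritiated FPP (15–30 Ci/mmol, final 0.12 μM) and biotin-Aha-TKCVIM peptide (final 0.1 μM). IC50 determined. Ki from the same system with varied tritiated FPP concentrations.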

[5] = molecular target: Geranylgeranyl transferase type I (Homo sapiens, UniProt P49354+P53609); assay: Inhibition of recombinant Geranylgeranyl transferase type I in scintillation proximity assay; format: protein-complex assay
How it was run: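 Recombinant mammalian GGTase I in scintillation proximity assay with streptavidin beads, using tritiated GGPP and biotin-Aha-TKCVIL peptide as substrates. Run in the same manner as the FTase assay. IC50 and Ki values determined.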

[6] = molecular target: T1, Protein farnesyltransferase; assay: Relative Vmax compared to FPP in continuous spectrofluorimetric assay
[7] = test system: C=C/C(=C\COP(=O)(O)OP(=O)(O)O)CC/C=C(\C)CCC=C(C)C; assay: (§2) Km determined in continuous spectrofluorimetric assay; format: protein-complex assay; conditions: Homo sapiens
How it was run: (§3)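 Continuous fluorimetric assay with recombinant mammalian FTase and dansyl-GCVLS peptide. Buffer: Tris-HCl pH 7.0, DTT, MgCl2, ZnCl2, with 0.4% n-dodecyl-β-D-maltoside solution. Premixed 5 min at 30 °C. Isoprenoid diphosphate at final 0.10 to 5 μM. Reaction started with enzyme. Fluorescence (ex 350, em 486 nm) read for 300 s at 30 °C. Linear rate converted to μM/s using a separately measured enhancement factor for each substrate. Km derived from the rates.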

[8] = test system: C=CC/C(=C\COP(=O)(O)OP(=O)(O)O)CC/C=C(\C)CCC=C(C)C; assay: as §2; format: protein-complex assay; conditions: Homo sapiens; how it was run: as §3

| Ratio [3] | IC50 [4] [µM] | IC50 [5] [µM] | Molecule | IC50 (NIH3T3 [1]) [µM] | IC50 (NIH3T3 [2]) [µM] | also measured |
| --- | --- | --- | --- | --- | --- | --- |
|  |  |  | CC(C)=CCC/C(C)=C/CC/C(=C/CO)c1ccccc1 | > 25 | > 25 |  |
| 4.3 | 0.715 | 3.05 | C=C/C(=C\COP(=O)(O)OP(=O)(O)O)CC/C=C(\C)CC/C=C(\C)CCC=C(C)C |  |  |  |
| > 340 | 0.299 | > 100 | CC(C)=CCC/C(C)=C/CC/C(=C/COP(=O)(O)OP(=O)(O)O)c1ccccc1 |  |  |  |
| > 530 | 0.189 | > 100 | C=CC/C(=C\COP(=O)(O)OP(=O)(O)O)CC/C=C(\C)CCC=C(C)C |  |  | Krel [6]: 0.0711 |
|  |  |  | C=C/C(=C\CO)CC/C=C(\C)CCC=C(C)C | 14.1 | 10.9 |  |
| 600 | 0.173 | 100 | C=C/C(=C\COP(=O)(O)OP(=O)(O)O)CC/C=C(\C)CCC=C(C)C |  |  | Krel [6]: 0.524 |
|  |  |  | CC/C(=C\CO)CC/C=C(\C)CCC=C(C)C | > 25 | > 25 |  |
|  |  |  | C=C/C(=C\CO)CC/C=C(\C)CC/C=C(\C)CCC=C(C)C | 13.9 | 18 |  |
| 7.5 | 0.453 |  | C=CC/C(=C\COP(=O)(O)OP(=O)(O)O)CC/C=C(\C)CC/C=C(\C)CCC=C(C)C |  |  |  |
| 1600 | 0.031 | 50 | CC(C)=CCC/C(C)=C/CC/C(=C/COP(=O)(O)OP(=O)(O)O)C(C)(C)C |  |  |  |
|  |  |  | Protein farnesyltransferase (Homo sapiens) (from UniProt P49354+P49356) |  |  | Km [7]: 0.156 µM; Km [8]: 0.703 µM |
|  |  |  | C=CC/C(=C\CO)CC/C=C(\C)CC/C=C(\C)CCC=C(C)C | 4.6 | > 25 |  |
|  |  |  | C=CC/C(=C\CO)CC/C=C(\C)CCC=C(C)C | > 25 | 10.2 |  |
| > 460 | 0.215 | > 100 | CC/C(=C\COP(=O)(O)OP(=O)(O)O)CC/C=C(\C)CCC=C(C)C |  |  |  |
